Data on 48 sequences can be found in the EternaBench riboswitch data.

In this data set the test system is MS2 coat protein. In words: apparent Kd, MS2 coat protein; higher = weaker binding; RNA-MaP array; FMN 200 µM where present. Summed up: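 The apparent Kd is reported as the median of filtered per-cluster binding-curve fits. To get these curves, designs transcribed by stalled E. coli RNA polymerase on Illumina sequencing-chip clusters were titrated with SNAP-549-labelled MS2 coat protein from 0.7 or 1.5 nM, doubling to 3 µM. Titrations were run without and then with constant ligand in 100 mM Tris-HCl pH 7.5, 80 mM KCl, 4 mM MgCl2, BSA, DTT, yeast tRNA and Tween-20, and green signal was normalised to red-channel RNA signal and control-cluster median Fmax.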

Where [1] appears, read: designed as: ON switch for flavin mononucleotide, no ligand.
[2] abbreviates: ligand present: flavin mononucleotide, designed as: ON switch for flavin mononucleotide.
Where [3] appears, read: designed as: OFF switch for flavin mononucleotide, no ligand.
The mark [4] stands for this setting: ligand present: flavin mononucleotide, designed as: OFF switch for flavin mononucleotide.

With “CCAUAACAUGAGGAUCACCCAUGUCGACUAAAUCAAGGAUAUGGGAACGCGCAAGCAAAACCAGAAGGUGAGGUCC”, the “apparent Kd” value is, setting by setting: under setting [1], 255 nM; under setting [2], 236 nM.

Consider “AAGCUGUCAGGAUAUCGUUAAUUUAGUUGUUUGUAUUAGUUCGAGAAGGGACAUGAGGAUCACCCAUGUAUAUA”, for which the “apparent Kd” value reads like this: under setting [3], 37.8 nM; under setting [4], 76.8 nM.

Consider “GAGCGAAAGCUCAAUGUCGAUAGCAGAAGGACAUCCUUAAACAUGAAAACAUGAGGAUCACCCAUGUAGGAUAUGCUAUCGACU”, for which the “apparent Kd” value runs as follows: under setting [3], 7.31 nM; under setting [4], 9.1 nM.

Regarding “CUGAAGUCAGGAUAUUGUUAAUUUAGUUGUUUGUAUUAGUUCGAGAAGGGACAUGAGGAUCACCCAUGUAAGUC”, the “apparent Kd” value by setting is: under setting [3], 32 nM; under setting [4], 27.1 nM.

For the sequence “AUGCUUCACACAGGAUAUACAUGAGGAUCACCCAUGUGUCCAAAGUAGCCGACACGAGCUACGCGGUAGAAGGGUGUGAAGCAU”, the “apparent Kd” value reads like this: under setting [3], 18.6 nM; under setting [4], 52.2 nM.

Regarding “ACAGGUGCAGGAUAUACAAUCGUGCUUCGGCACGUAAGAUCACAUGAGGAUCACCCAUGUAGAAGGGCACCUGU”, the “apparent Kd” value is 44.9 nM under setting [3] and 447 nM under setting [4].

“GUGACUUAUAGAGGAUAUUGACAUGAGGAUCACCCAUGUAUUUGGGAGUGUUCACUGAAUUCUUACGAGAAGGCUAUAAGACAC”: the “apparent Kd” value was 229 nM under setting [3] and 224 nM under setting [4].

For the sequence “AUGAGGUCAGGAUAUGCAUGGCGGGACUUGCGUCGUGGCGUGCAGAAGGGACAUGAGGAUCACCCAUGUGGAGU”, the “apparent Kd” value by setting is: under setting [3], 152 nM; under setting [4], 218 nM.

Take “GGUACUCAAAGAGUACCAAUACGAACAUGAGGAUCACCCAUGUAGGAUAUGAAAACGCCGGAGUAUCAGAAGGACAUGUGCCUA”: the “apparent Kd” value runs as follows: under setting [3], 12.6 nM; under setting [4], 21.3 nM.

On to “GAUAUAGUUGAGAAGGGAAGGGCACAGUCCUCUCUAAAACUACAUGAGGAUCACCCAUGUGGCUUUCAGGAUAUCAGCGCUAAA”, for which the “apparent Kd” value under setting [3] came to 22.5 nM and the “apparent Kd” value under setting [4] is 109 nM.

For “UACGCCAGUGAGAAGGCAUGUUCACAUGAGGAUCACCCAUGUAUACUCAUGAGGAUAUCAAAUGCGGACCAAAAUAAAAUUUGA”, the “apparent Kd” value is 313 nM under setting [1] and 22.2 nM under setting [2].

Take “GUGCAUUCGUAGAAGGGUGACAUGAGGAUCACCCAUGUGCGCUGGGCUCAGGAUGCCUCAGCGCCACAGGAUAUACGAAGCACC”: the “apparent Kd” value is, setting by setting: under setting [1], 97.6 nM; under setting [2], 35.1 nM.

As for “GCGUCAGAAUUAAUUGUGACAGACAGAAGGCAAUAGUAUGUGACCGACAUGAGGAUCACCCAUGUUGAGGAUAUGUAUUGACAC”, the “apparent Kd” value turned out to be 5.68 nM under setting [3] and 7.08 nM under setting [4].

For “GCUUGUGAAGGAUAUACUGGCGGCAUGCGCUCGACACGCGCACAUGAGGAUCACCCAUGUAGAAGGUCAAACGU”, the “apparent Kd” value under setting [3] turned out to be 17.2 nM and the “apparent Kd” value under setting [4] stood at 17.7 nM.

On to “GGGUACAUCGGAGGAUAUCAUGUAAAUACAUGAGGAUCACCCAUGUCGAUGGAGACAUCGGAGAUUGAGAAGGCGGAUGUACCG”, for which the “apparent Kd” value is, setting by setting: under setting [1], 309 nM; under setting [2], 23.1 nM.

As to “GCCCUCGCUGAGGAUAUUAUCUGGUUCGAUUGAUAAGAAGGCAGUACAUGAGGAUCACCCAUGUGGUUCGUUCG”, the “apparent Kd” value under setting [3] turned out to be 70.9 nM and the “apparent Kd” value under setting [4] turned out to be 377 nM.

With “CUCUUGAGUCAGGAUAUCGUGAGGCUAAUAAUACGAGAAGGGACAACAUGAGGAUCACCCAUGUGGUCGAAGAG”, the “apparent Kd” value runs as follows: under setting [3], 32.9 nM; under setting [4], 78.3 nM.

Regarding “UUGAUAAGGAGAGGAUAUUGACAUGAGGAUCACCCAUGUACAUGGGAGUGUUUACUGAAUUCUUACGAGAAGGCUUACAUAUUU”, the “apparent Kd” value came out at 245 nM under setting [3] and 166 nM under setting [4].

As for “CCUAUGUGAGGAUAUGGUGUUGGCCACAAGGAAAAGCUCCUCCAGAAGGCACAUGAGGAUCACCCAUGUCGUGG”, the “apparent Kd” value is 21.5 nM under setting [3] and 115 nM under setting [4].

With “CAGUAAUUCGAAGGAUAUGGUUACAUGAGGAUCACCCAUGUAUUUUUUGUGAUCUUAAAAUUGAUCCAGAAGGUCGAAUUACUG”, the “apparent Kd” value reads like this: under setting [3], 177 nM; under setting [4], 373 nM.

With “GUUAUUUAUGUAGGAUAUGCGAGGCGAGCCUAAGCAGAAGGACAUGAGGAUCACCCAUGUAUUGCGGUUUGCGUUCAGAUCGCU”, the “apparent Kd” value stood at 21.1 nM under setting [3] and 37.8 nM under setting [4].

In the case of “UCCUCCGCAGGAUAUACAUGGGCGCCCGUCUUCAACCAUUAACAUGAGGAUCACCCAUGUAGAAGGGCGUCUCU”, the “apparent Kd” value runs as follows: under setting [3], 16.1 nM; under setting [4], 15.5 nM.

For the sequence “CGCAAACAUGAGGAUCACCCAUGUCAAUGUGAUCAAGGAUAUGGGUUCCUAAACGGAACACCAGAAGGUGAGUAGA”, the “apparent Kd” value runs as follows: under setting [1], 85.2 nM; under setting [2], 23.8 nM.

With “AAAACGGCGCGUCCCGCACCAACUACAGAAGGCCAACAUGAGGAUCACCCAUGUACAAACUAGAUGGAGGAUAUGUAGGUUCUA”, the “apparent Kd” value runs as follows: under setting [1], 6.76 nM; under setting [2], 4.63 nM.

On to “CCGCAUAUGGAGGAUAUCGUAUCGGAAACGAUACGAGAAGGCUAAACAUGAGGAUCACCCAUGUUCCUUAACGG”, for which the “apparent Kd” value was found to be 18.1 nM under setting [3] and 18.1 nM under setting [4].

Turning to “AUCGUGCAGCUUUGCUGUACGCGUACAUGAGGAUCACCCAUGUAGGAUAUGGUAGGCUUUGCUUACUAGAAGGAUAGUGUGAUC”, the “apparent Kd” value by setting is: under setting [3], 106 nM; under setting [4], 33.2 nM.

Turning to “CAUUGCGGAGGAUAUAGGCCGUAAUACAUGAGGAUCACCCAUGUGCCGCUGUAUAAUUCCCUAGAAGGUUGCCAUC”, the “apparent Kd” value by setting is: under setting [3], 15.4 nM; under setting [4], 15.7 nM.

On to “CUGAUUAUACAAGGAUAUCUUUUGUUGUUUCGACUUACAUGAGGAUCACCCAUGUUAAUAUUUUUAGAGAAGGUGUAUUUUCAG”, for which the “apparent Kd” value under setting [1] amounted to 16.8 nM and the “apparent Kd” value under setting [2] is 20.3 nM.

“CCUCGUUGGGAGGAUAUCCUUUUGGUUGGAGGAGGAGAAGGCUCGACAUGAGGAUCACCCAUGUGGGAUUUCCU”: the “apparent Kd” value by setting is: under setting [3], 74.8 nM; under setting [4], 211 nM.

Take “UAGAAUCGAGGAUAUACAUGAGGAUCACCCAUGUGUUGCCGCAUGAUGUGAUCGUCAGGUAGAAGGCGAUUAUA”: the “apparent Kd” value runs as follows: under setting [3], 25.4 nM; under setting [4], 18.7 nM.

Take “AGUGUCAUCGAGAAGGCCUCAACAUGAGGAUCACCCAUGUUGCCAAAAGGGAGGAUAUCGAUGAUACAGCUACGUUUCGUAGCA”: the “apparent Kd” value by setting is: under setting [1], 4.15 nM; under setting [2], 4.34 nM.

With “AUACAUGAGGAUCACCCAUGUUACAUGGGCUAGUUUUAACGUAGAAGGAUGUUAUUAUUAUUAGCAUAGGAUAUACAAUUUGAA”, the “apparent Kd” value is, setting by setting: under setting [3], 274 nM; under setting [4], 248 nM.

Consider “UCGCUGCGAGGAUAUACGUUUGCGCGCUUUCGUUUGCGCGUACAUGAGGAUCACCCAUGUAGAAGGCGCGCUGC”, for which the “apparent Kd” value is, setting by setting: under setting [3], 15.5 nM; under setting [4], 15.5 nM.

For the sequence “GCCGGUUCCCUAGGAUAUGUACAUGAGGAUCACCCAUGUGCUUCUAGAGCCGGAGCAGGGCAUGUACAGAAGGAGGGUCGACCC”, the “apparent Kd” value is 6.47 nM under setting [3] and 7.39 nM under setting [4].

On to “CGGCACCGAGGAUAUACAUGAGGAUCACCCAUGUUUGUUGGGCCCUUAAGAUCUACGUGUAGAAGGUGGGUCGA”, for which the “apparent Kd” value runs as follows: under setting [3], 131 nM; under setting [4], 167 nM.

With “AAUAUGUUGCAGAAGGUUAUAUUUUUUUAGUACCUCAUGACAUGAGGAUCACCCAUGUAUUUGUUGAAGGAUAUGCAAUAUAUU”, the “apparent Kd” value runs as follows: under setting [3], 23.1 nM; under setting [4], 20.8 nM.

Consider “AAAAAACAUGAGGAUCACCCAUGUGAGGAUAUGACUUAAAUAAAGAAAGAAGAAAUAGUCAGAAGGCACAAAUA”, for which the “apparent Kd” value is, setting by setting: under setting [3], 54.5 nM; under setting [4], 70.4 nM.

With “AUGGUUGUCGUAGGAUAUGUAGGAUAUUCCUACAUGAGGAUCACCCAUGUUCGCAUGGAAGAAGGACGGAAGGACGAUGACCAA”, the “apparent Kd” value under setting [1] was found to be 249 nM and the “apparent Kd” value under setting [2] was 118 nM.

On to “CCCUGAGACUGGUUAAUUGGCUGAUAGGAUAUCCUCGGACAUGAGGAUCACCCAUGUUAACUAUUGGAGAAGGGUCAGCGAAAG”, for which the “apparent Kd” value reads like this: under setting [1], 445 nM; under setting [2], 181 nM.

On to “CGUAUGUCAGGAUAUGUGUAUGCCGCUCAGGGCGAGCGGCAGCAGAAGGGACAUGAGGAUCACCCAUGUUCGGG”, for which the “apparent Kd” value under setting [3] was 62.5 nM and the “apparent Kd” value under setting [4] worked out at 127 nM.

Turning to “GAAGCAUGCAUUAACAUGAGGAUCACCCAUGUGAAAACACGUGAGGAUAUUGAUCUGAAGAAGAUCGAGAAGGCACCGUGCUAA”, the “apparent Kd” value is, setting by setting: under setting [1], 14.1 nM; under setting [2], 9.11 nM.

“AGAUCACAUGAGGAUCACCCAUGUCAGGAUAUGAUACUAUGUACUUCGGUACAUAGUAUCAGAAGGGAUAUGAA”: the “apparent Kd” value is, setting by setting: under setting [3], 95.2 nM; under setting [4], 193 nM.

For “GAUUCACAUGAGGAUCACCCAUGUGAGGAUAUAGUGCAAGAGGUGGAUGCCCACCUCCCUAGAAGGCACACGGG”, the “apparent Kd” value was 28.6 nM under setting [3] and 24 nM under setting [4].

In the case of “UUUACAUGAGGAUCACCCAUGUUAAAAUAAUUAAUUAUAAGUGAGGAUAUAUAAAUUAUAAAAUUGUAGAAGGCACUGGGUAUC”, the “apparent Kd” value runs as follows: under setting [1], 47.9 nM; under setting [2], 44.5 nM.

Consider “AGUAGUUCAGGAUAUGAUGUAUGUUACAUGAGGAUCACCCAUGUAGGUCCUGGAAAUGUAUCAGAAGGGAAUAUCU”, for which the “apparent Kd” value was 108 nM under setting [3] and 111 nM under setting [4].

Turning to “AUCCUGCGAGGAUAUACAUAGUGACGUCUGUUUGGUCUCAAACAUGAGGAUCACCCAUGUAGAAGGUGCGUCAC”, the “apparent Kd” value was 66.3 nM under setting [3] and 66.5 nM under setting [4].

Regarding “UUCGUGCAGCUUUGCUGUACGCGUACAUGAGGAUCACCCAUGUAGGAUAUGGUAGGCUUUGCUUACUAGAAGGAUAGUGUGAUU”, the “apparent Kd” value under setting [3] turned out to be 118 nM and the “apparent Kd” value under setting [4] worked out at 81.8 nM.

Regarding “UUCAUGUGAGGAUAUAGUACUCUUUCUAUUAUUUUUGAGUAUUAGAAGGCACAUGAGGAUCACCCAUGUAGUAC”, the “apparent Kd” value under setting [3] was 89.7 nM and the “apparent Kd” value under setting [4] was determined as 18.8 nM.
